Assay results gathered from unrelated publications.
Lines come from different studies, so protocols differ.
MPO: Myeloperoxidase (MPO, Homo sapiens, UniProt P05164)
SLC6A2: Sodium-dependent noradrenaline transporter (SLC6A2, Homo sapiens, UniProt P23975)
Oprk1: Kappa-type opioid receptor (Oprk1, Mus musculus, UniProt P33534)

| Structure (SMILES) | target | read-out | mode | method | tested at | notes | inhibition [%] |
| --- | --- | --- | --- | --- | --- | --- | --- |
| COc1ccc(Cl)cc1-c1cc(=O)[nH]c(=S)n1CC(N)=O | MPO | enzyme activity | inhibitor | fluorescence | 30 µM | – | 98.3 |
| Cc1cc(O)c(-c2ccc([C@@H](C)CN(C)C)cc2)c2c1[nH]c(=O)c1sccc12 | RPS6KC1 (Homo sapiens, UniProt Q96S38) | cell-free assay | inhibitor | – | 0.1 µM | lysate | 5.19 |
| C#Cc1cc(-c2cc(Nc3nc(N[C@@H](C)c4ccc(F)cn4)ncc3Cl)n[nH]2)ccc1C=O | Interferon-induced, double-stranded RNA-activated protein kinase (EIF2AK2, Homo sapiens, UniProt P19525) | enzyme activity | inhibitor | – | 0.2 µM | – | 7.44 |
| N#CC[C@@]12C[C@@H]1[C@@H](n1cnc3c(NC4CC4)nc(C#Cc4ccc(Cl)s4)nc31)[C@H](O)[C@@H]2O | SLC6A2 | ligand displacement | – | radioligand | 10 µM | – | 28 |
| CC(C)[C@@H](CN1CCc2ccccc2C1)NC(=O)c1cccc(-c2ccccc2)c1 | Oprk1 | ligand displacement | – | radioligand | 10 µM | – | 66 |
| N#CC[C@@]12C[C@@H]1[C@@H](n1cnc3c(Nc4ccccc4)nc(I)nc31)[C@H](O)[C@@H]2O | SLC6A2 | ligand displacement | – | radioligand | 10 µM | – | 20 |
| CC(C)[C@@H](CN1CCc2ccccc2C1)NC(=O)c1cccc(-c2cccc(C#N)c2)c1 | Oprk1 | ligand displacement | – | radioligand | 10 µM | – | 80.6 |
| Cc1cc(F)cc2c(CCC(=O)N[C@@H]3C(=O)NC[C@H]3O)c(-c3ccc(F)cc3)[nH]c12 | SLC6A2 | cell-free assay | – | – | 10 µM | – | 21 |
| CC(C)[C@H](CN1CCc2ccccc2C1)NC(=O)c1c(Cl)cncc1Cl | Oprk1 | ligand displacement | – | radioligand | 10 µM | – | 69.4 |
| CCOC(=O)[C@@]12C[C@@H]1[C@@H](n1cnc3c(NCCO)nc(C#Cc4ccc(Cl)s4)nc31)[C@H](O)[C@@H]2O | SLC6A2 | ligand displacement | – | radioligand | 10 µM | – | 15 |
| CC(C)[C@@H](CN1CCc2ccccc2C1)NC(=O)c1ccc(F)cc1 | Oprk1 | ligand displacement | – | radioligand | 10 µM | – | 75.7 |
| NC/C(=C\F)COc1cccc(Cn2c(=S)[nH]c(=O)c3[nH]cnc32)c1 | MPO | enzyme activity | inhibitor | fluorescence | 3.333 µM | – | 99.2 |
| CCOC(=O)[C@@]12C[C@@H]1[C@@H](n1cnc3c(NCc4cccc(Cl)c4)nc(C#Cc4ccc(Cl)s4)nc31)[C@H](O)[C@@H]2O | SLC6A2 | ligand displacement | – | radioligand | 10 µM | – | 78 |
| CC(C)[C@@H](CN1CCc2ccccc2C1)NC(=O)C=Cc1ccccc1 | Oprk1 | ligand displacement | – | radioligand | 10 µM | – | 22.7 |
| OC[C@@]12C[C@@H]1[C@@H](n1cnc3c(N[C@@H](C4CCC4)C4CC4)nc(C#Cc4ccc(Cl)s4)nc31)[C@H](O)[C@@H]2O | SLC6A2 | ligand displacement | – | radioligand | 10 µM | – | 90 |
| CC(C)OCCn1c(=S)[nH]c(=O)c2[nH]ccc21 | MPO | enzyme activity | inhibitor | fluorescence | 0.1852 µM | – | 82.5 |
| N#CC[C@@]12C[C@@H]1[C@@H](n1cnc3c(Nc4ccccc4)nc(C#Cc4ccc(Cl)s4)nc31)[C@H](O)[C@@H]2O | SLC6A2 | ligand displacement | – | radioligand | 10 µM | – | 37 |
| CC(C)[C@@H](CN1CCc2ccccc2C1)NC(=O)c1ccc([N+](=O)[O-])s1 | Oprk1 | ligand displacement | – | radioligand | 10 µM | – | 68.8 |
